In general, IC50 refers to the point on the concentration scale where inhibition reaches its midpoint. The term Kd denotes the concentration at which binding is half-saturated.

Read-outs that look alike come from different tables or passages of the source.

The values below come from paper PMC7246176 (Nature chemical biology, 2020).

For one data set, the system named is PATU-8988T cells. In words: Cell viability, ultra-low adherent 3D-spheroid culture, PATU-8988T. The class given is cell-based, human. Conditions: 120 h, read-out: PATU-8988T cells 3D spheroid culture IC50. The method, boiled down: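 PATU-8902 or PATU-8988T cells were plated at 100 cells/well and left overnight to adhere (2D plates) or to form spheroids (ultra-low-attachment 3D spheroid plates). Compound was pin-transferred, then 120 h incubation. Viability by CellTiter-Glo luminescence after 15 min at room temperature, normalized to DMSO-treated wells for each cell line.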

In data set [1] the target is T1, ERK5 (Homo sapiens, UniProt Q13164). In words: ERK5 cellular kinase assay in HeLa cells. The class given is cell-based.
T1 sequence (Q13164 whole entry): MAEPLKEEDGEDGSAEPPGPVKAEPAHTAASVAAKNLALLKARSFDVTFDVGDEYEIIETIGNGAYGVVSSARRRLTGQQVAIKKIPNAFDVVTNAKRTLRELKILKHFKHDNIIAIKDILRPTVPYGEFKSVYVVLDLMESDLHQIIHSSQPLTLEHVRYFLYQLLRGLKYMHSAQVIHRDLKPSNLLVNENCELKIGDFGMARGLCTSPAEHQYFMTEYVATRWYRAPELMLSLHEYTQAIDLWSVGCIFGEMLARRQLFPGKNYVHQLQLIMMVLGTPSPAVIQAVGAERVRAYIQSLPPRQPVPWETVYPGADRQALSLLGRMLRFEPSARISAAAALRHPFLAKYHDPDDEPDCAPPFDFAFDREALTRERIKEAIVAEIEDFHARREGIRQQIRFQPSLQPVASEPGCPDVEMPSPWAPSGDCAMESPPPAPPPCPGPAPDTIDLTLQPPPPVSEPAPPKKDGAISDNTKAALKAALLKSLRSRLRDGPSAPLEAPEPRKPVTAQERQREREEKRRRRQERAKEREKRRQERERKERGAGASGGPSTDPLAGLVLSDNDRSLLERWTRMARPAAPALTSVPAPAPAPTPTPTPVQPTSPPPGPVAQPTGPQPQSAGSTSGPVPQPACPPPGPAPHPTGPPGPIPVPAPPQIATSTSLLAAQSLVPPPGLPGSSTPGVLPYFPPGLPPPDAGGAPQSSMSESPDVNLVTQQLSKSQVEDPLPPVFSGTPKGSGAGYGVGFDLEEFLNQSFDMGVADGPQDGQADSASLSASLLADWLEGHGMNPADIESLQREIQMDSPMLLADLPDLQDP
For data set [2], the target named is T1, ERK5. In words: ERK5 KINOMEscan binding assay.
For data set [3], the target named is T1, ERK5. In words: ERK5 32P-ATP kinase assay. The format is biochemical. Particulars: ERK5 kinase assay IC50, 32P-ATP; Table 1.
Data set [4] addresses T2, DCLK1-Nluc in HCT116 cells (Homo sapiens, UniProt O15075).
T2 sequence (O15075 1-729 isoform O15075-2): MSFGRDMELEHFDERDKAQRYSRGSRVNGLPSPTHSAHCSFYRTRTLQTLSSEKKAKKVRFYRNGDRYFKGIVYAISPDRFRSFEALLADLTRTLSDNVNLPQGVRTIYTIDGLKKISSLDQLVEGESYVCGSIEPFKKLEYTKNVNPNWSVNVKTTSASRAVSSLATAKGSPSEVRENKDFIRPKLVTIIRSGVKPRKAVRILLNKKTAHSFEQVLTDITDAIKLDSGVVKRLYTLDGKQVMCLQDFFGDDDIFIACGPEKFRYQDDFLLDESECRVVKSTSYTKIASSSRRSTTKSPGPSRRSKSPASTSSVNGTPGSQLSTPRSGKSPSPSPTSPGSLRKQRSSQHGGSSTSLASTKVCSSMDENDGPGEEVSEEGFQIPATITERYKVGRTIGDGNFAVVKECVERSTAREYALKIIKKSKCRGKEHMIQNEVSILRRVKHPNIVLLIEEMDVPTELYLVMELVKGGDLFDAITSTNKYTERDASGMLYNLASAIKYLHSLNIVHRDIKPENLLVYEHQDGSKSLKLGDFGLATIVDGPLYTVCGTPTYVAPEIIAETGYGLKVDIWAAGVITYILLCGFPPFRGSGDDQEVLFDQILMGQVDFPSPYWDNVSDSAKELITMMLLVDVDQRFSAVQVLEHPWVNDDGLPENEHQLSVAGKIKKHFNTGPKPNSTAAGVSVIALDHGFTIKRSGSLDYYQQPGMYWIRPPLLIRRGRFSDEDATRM
The data set is described as follows: DCLK1 NanoBRET target engagement assay in HCT116 cells. The format is cell-based.

In data set [5] the target is T3, purified, recombinant DCLK1 kinase domain (Homo sapiens, UniProt O15075).
T3 sequence (O15075 351-689 isoform O15075-2): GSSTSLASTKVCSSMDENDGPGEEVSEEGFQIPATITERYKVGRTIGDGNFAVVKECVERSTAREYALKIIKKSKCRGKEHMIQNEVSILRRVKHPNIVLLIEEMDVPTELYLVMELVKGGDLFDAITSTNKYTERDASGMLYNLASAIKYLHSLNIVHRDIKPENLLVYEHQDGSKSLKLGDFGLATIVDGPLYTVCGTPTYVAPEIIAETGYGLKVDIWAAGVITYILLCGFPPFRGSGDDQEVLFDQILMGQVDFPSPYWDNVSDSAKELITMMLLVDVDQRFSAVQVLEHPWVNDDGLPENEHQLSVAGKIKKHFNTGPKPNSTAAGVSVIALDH
The data set is described as follows: DCLK1 isothermal titration calorimetry. The class given is binding. A general note: In ITC the heat of successive injections is recorded.

The test system of another data set is PATU-8902 cells. The data set is described as follows: Cell viability, ultra-low adherent 3D-spheroid culture, PATU-8902. The class given is cell-based, human. Particulars: read-out: PATU-8902 cells 3D spheroid culture IC50. The method, boiled down:
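PATU-8988T and PATU-8902 cells were plated at 100 cells/well in 50 μL media, either adherent (2D) or in ultra-low attachment spheroid plates (3D), overnight. Test compound was pin-transferred and cells were incubated 120 h. Viability was read by CellTiter-Glo luminescence after 15 min at room temperature. Data were normalized to DMSO-treated wells per cell line and fitted.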

A further data set deals with rat hippocampal neurons. The data set is described as follows: Rat primary hippocampal neuron viability. Conditions: concentrations up to 10 μM, 24 hours. The format is cell-based. The method, boiled down:
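Rat primary hippocampal neurons on poly-L-lysine-coated coverslips were treated at DIV6 for 24 h with DMSO or test compound. They were then fixed in glutaraldehyde-containing cytoskeleton buffer with Triton X-100, followed by NaBH4, permeabilized in TBS with 0.5% Triton X-100, and processed for immunofluorescence.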

In another data set the test system is zebrafish. The data set is described as follows: Toxicity evaluation during zebrafish embryonic development. The format is in vivo. Conditions: days 1 to 8 post-fertilization, in fish water at concentrations up to 10 μM.
The next data set deals with T4, DCLK2 (Homo sapiens, UniProt Q8N568).
T4 sequence (Q8N568 1-766): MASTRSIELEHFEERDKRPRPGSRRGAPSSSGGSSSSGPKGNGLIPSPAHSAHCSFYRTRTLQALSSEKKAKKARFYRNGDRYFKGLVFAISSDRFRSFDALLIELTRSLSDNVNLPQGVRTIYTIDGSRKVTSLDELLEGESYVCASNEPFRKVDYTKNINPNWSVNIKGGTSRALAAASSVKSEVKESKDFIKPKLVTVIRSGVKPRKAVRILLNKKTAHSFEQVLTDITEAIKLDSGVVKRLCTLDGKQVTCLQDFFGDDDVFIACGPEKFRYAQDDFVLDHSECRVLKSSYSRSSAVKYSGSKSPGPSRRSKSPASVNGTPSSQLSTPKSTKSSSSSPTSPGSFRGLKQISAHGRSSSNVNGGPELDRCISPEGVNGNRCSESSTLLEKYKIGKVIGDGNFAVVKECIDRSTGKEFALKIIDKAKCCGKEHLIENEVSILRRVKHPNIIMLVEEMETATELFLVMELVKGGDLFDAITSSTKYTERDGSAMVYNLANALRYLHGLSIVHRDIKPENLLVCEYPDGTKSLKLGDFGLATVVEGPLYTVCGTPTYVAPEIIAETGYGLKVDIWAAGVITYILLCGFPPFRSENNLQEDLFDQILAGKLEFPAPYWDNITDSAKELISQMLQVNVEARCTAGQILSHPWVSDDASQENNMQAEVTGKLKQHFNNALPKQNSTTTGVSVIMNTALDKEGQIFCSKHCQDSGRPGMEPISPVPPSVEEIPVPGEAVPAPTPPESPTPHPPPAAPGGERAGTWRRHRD
In words: DCLK2 KINOMEscan binding assay. The method, boiled down:
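KINOMEscan competition binding run by a contract lab. Test compound in 12-point dose response, top concentration 10 μM. Values are the mean of n = 2 biologically independent samples.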

In the case of `COc1cc(N2CCN(C)CC2)ccc1Nc1ncc2c(n1)N(C)c1ccccc1C(=O)N2CC(F)(F)F` [DCLK1-IN-1], the IC50 in the data set with PATU-8988T cells (Homo sapiens, PaTu 8988t) was above 20 µM; against ERK5 [1], 5.36 µM; on ERK5 [2], 1.8 µM; on ERK5 [3] it was 4 µM; in data set [4], 0.279 µM; in the data set with PATU-8902 cells (Homo sapiens, PaTu 8902, 120 h), above 20 µM. The compound also came in with an IC50 on DCLK2 of 0.031 µM. Moreover, the Kd in [5] (ITC Kd, purified recombinant DCLK1 protein, Table 1) is 0.055 µM; in data set [5] (Kd, ITC, 20 μM DCLK1, 200 μM compound, Supplementary Table 2 and text), 0.109 µM. Moreover, in the data set on rat hippocampal neurons, the “effect on neuronal viability” value is “no effect on neuronal viability”. In the data set with zebrafish, the “effect on zebrafish CNS or other organ system development” value was “no discernable effect”.

`CCOc1cc(N2CCC(O)CC2)ccc1Nc1ncc2c(n1)N(C)c1ccccc1C(=O)N2C` [XMD8-92]: the IC50 in the data set on PATU-8988T cells (cell viability) is 6.06 µM; in [4] (read-out: DCLK1 cellular assay IC50, nanoBRET, HCT116 cells), 1.15 µM; in the data set on PATU-8902 cells (cell viability, 120 h, P.R. = partial response), above 20 µM; on DCLK2 (read-out: DCLK2 binding assay IC50, KINOMEscan), 3.6 µM.
